Series [1] concerns Mus musculus. The series can be described thus: Toxicity in mouse assessed as inflammatory cell infiltrate in gastric mucosa at 100 mg/kg, ip for seven consecutive days relative to control. The format is organism-based. Further details: dose 100 mg/kg, route intraperitoneal. Particulars: in vivo. An outline of the steps:
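After 7 daily ip doses, stomachs were cryosectioned at 3 μm and stained with H&E. Sections were scored blind 0–4 for inflammatory infiltrate, edema, epithelial loss and necrosis. Ten fields (40×) were read per section, means ± SEM.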

Series [2] relates to Mus musculus. Kind of series: Toxicity in mouse assessed as liver function measuring serum AST level at 100 mg/kg, ip for seven consecutive days relative to control. The format is organism-based. Further details: dose 100 mg/kg, route intraperitoneal. The settings on record: in vivo. An outline of the steps:
(§1)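 Mice were weighed and dosed ip once daily for 7 consecutive days, vehicle controls alongside, and monitored for toxic signs and general appearance. At the end, retro-orbital blood was taken under light anesthesia for leukocyte counts. Serum, from blood centrifuged at 2500 rpm for 15 min without anticoagulant, was used for ALT and AST.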

Series [3] deals with Mus musculus. The series can be described thus: Antinociceptive activity against Freund's complete adjuvant-induced paw inflammation in mouse assessed as reduction in mechanical hyperalgesia at 100 mg/kg, ip administered 40 mins before CFA challenge measured after 2 to 6 hrs. It counts as functional, organism-based. Further details: dose 100 mg/kg. The procedure, abridged: (§2)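 Mice, lightly halothane-anesthetized, got 20 μL complete Freund's adjuvant (1 mg/mL heat-killed M. tuberculosis in paraffin oil/mannide monooleate) sc into the right hind plantar surface. Treatment was ip in 2% DMSO/saline 40 min before CFA. Mechanical threshold was read with von Frey filaments by the up-down method at 2, 4 and 6 h. n = 6 mice/group, means ± SEM, two-way ANOVA with Bonferroni.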

Series [4] deals with Mus musculus. The series can be described thus: Antinociceptive activity against Freund's complete adjuvant-induced paw inflammation in mouse assessed as reduction in mechanical hyperalgesia at 50 mg/kg, ip administered 40 mins before CFA challenge measured after 2 to 6 hrs. It counts as functional, organism-based. Also noted: dose 50 mg/kg. The procedure, abridged:
as §2

Series [5] relates to Mus musculus. Kind of series: Toxicity in mouse assessed as renal function measuring serum creatinine level at 50 mg/kg, ip for seven consecutive days relative to control. The format is organism-based. Also noted: dose 50 mg/kg, route intraperitoneal. Particulars: in vivo. The procedure, abridged:
(§3)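 Once-daily ip dosing for seven consecutive days in male mice (22–28 g), with vehicle (2% DMSO in saline) as control. At the end of treatment, blood taken from the retro-orbital plexus under light anesthesia. Serum obtained without anticoagulant by centrifugation at 2500 rpm for 15 min, then assayed biochemically for urea and creatinine. Means ± SEM, 6–9 animals per group.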

In series [6] the test system is Mus musculus. Kind of series: Antinociceptive activity against Freund's complete adjuvant-induced paw inflammation in mouse assessed as reduction in paw edema at 100 mg/kg, ip administered 40 mins before CFA challenge measured after 2 hrs. It counts as functional, organism-based. Also noted: dose 100 mg/kg. An outline of the steps:
(§4)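 CFA (20 μL, 1 mg/mL heat-killed M. tuberculosis) was injected sc into the right hind plantar surface. Treatment was ip in 2% DMSO/saline 40 min before. Paw volume was read by plethysmometer before and after CFA, and edema taken as the volume difference (mm3/paw). n = 6 mice/group, means ± SEM, two-way ANOVA with Bonferroni.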

Series [7] relates to Mus musculus. Kind of series: Inhibition of IL1-beta production in Freund's complete adjuvant-induced mouse at 100 mg/kg, ip administered 40 mins before CFA challenge measured after 2 hrs by ELISA. The format is functional, organism-based. Also noted: dose 100 mg/kg. An outline of the steps: (§5)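 CFA was given intraplantar, with ip dosing (2% DMSO/saline vehicle) 40 min earlier. At 2 h, paw skin was taken under terminal halothane anesthesia. Tissue was extracted (100 mg/mL PBS with 0.4 M NaCl, 0.05% Tween 20 and protease inhibitors) and centrifuged at 3000g for 10 min. Supernatant was assayed by mouse ELISA, in pg/mL. n = 6/group.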
Background: ELISA stands for enzyme-linked immunosorbent assay.

For series [8], the system named is Mus musculus. Kind of series: Toxicity in mouse assessed as leukogram at 50 mg/kg, ip for seven consecutive days relative to control. The format is organism-based. Also noted: dose 50 mg/kg, route intraperitoneal. The settings on record: in vivo. An outline of the steps: as §1
Series [9] deals with Mus musculus. Kind of series: Antinociceptive activity against Freund's complete adjuvant-induced paw inflammation in mouse assessed as reduction in paw edema at 50 mg/kg, ip administered 40 mins before CFA challenge measured after 4 hrs. It counts as functional, organism-based. Further details: dose 50 mg/kg. An outline of the steps:
as §4

Series [10] concerns Mus musculus. The series can be described thus: Inhibition of IL10 production in Freund's complete adjuvant-induced C57BL/6 mouse paw at 100 mg/kg, ip administered 40 mins before CFA challenge measured after 3 hrs by ELISA. The format is functional, organism-based. Also noted: dose 100 mg/kg. An outline of the steps:
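C57BL/6 wild-type mice received an ip dose 40 min before intraplantar CFA. Paw tissue IL-10 was read by ELISA 3 h after CFA, on protein extracts in PBS/0.4 M NaCl/Tween 20 with protease inhibitors. A saline group got 20 μL intraplantar saline instead. n = 6/group, means ± SEM, two-way ANOVA with Bonferroni.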

In series [11] the test system is Mus musculus. Kind of series: Inhibition of IL1-beta production in Freund's complete adjuvant-induced mouse at 50 mg/kg, ip administered 40 mins before CFA challenge measured after 2 hrs by ELISA. It counts as functional, organism-based. Also noted: dose 50 mg/kg. The procedure, abridged: as §5
Series [12] relates to Mus musculus. Kind of series: Toxicity in mouse assessed as renal function measuring serum urea level at 50 mg/kg, ip for seven consecutive days relative to control. It counts as organism-based. Further details: dose 50 mg/kg, route intraperitoneal. The settings on record: in vivo. The procedure, abridged: as §3
Series [13] deals with Mus musculus. Kind of series: Neurotoxicity in mouse assessed as effect on motor coordination by measuring reduced latency at 100 mg/kg, ip after 40 mins by rotarod test. Further details: dose 100 mg/kg, route intraperitoneal. Particulars: in vivo. It counts as toxicity, organism-based. The procedure, abridged: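 Mice were pre-selected 24 h earlier for staying on the bar for two 120 s periods. Rotarod was a 3 cm bar at 5 rpm. Mice were tested 40 min after ip dosing, with diazepam 10 mg/kg ip as reference. Time on the rod was recorded up to 120 s. n = 6/group.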

Series [14] has as its system Mus musculus. The series can be described thus: Antinociceptive activity in ip dosed mouse assessed as inhibition of acetic acid-induced abdominal constrictions administered 40 mins before acetic acid challenge measured for 30 mins. The format is functional, organism-based. Particulars: Abdomen. The procedure, abridged:
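Dosing was ip in 2% DMSO/saline 40 min before ip acetic acid (0.8% v/v, 10 mL/kg). Writhes (abdominal contraction with hind-limb stretching) were counted over 0–30 min. n = 6 mice/group, means ± SEM, ANOVA with Tukey.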

Series [15] concerns Mus musculus. The series can be described thus: Antinociceptive activity against formalin-induced pain in mouse assessed as paw licking during early phase (0 to 10 mins) at 50 mg/kg, ip administered 40 mins before formalin challenge. Also noted: dose 50 mg/kg. It counts as functional, organism-based. An outline of the steps: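 Mice were acclimated 30 min in an observation chamber, then given 20 μL of 2.5% formalin sc into the dorsal hind paw. Dosing was ip (2% DMSO/saline vehicle) 40 min beforehand. Time spent licking the injected paw was scored over 0–10 min and 10–60 min. n = 6/group, means ± SEM, ANOVA with Tukey.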

Series [16] has as its system Mus musculus. The series can be described thus: Antinociceptive activity against Freund's complete adjuvant-induced paw inflammation in mouse assessed as reduction in paw edema at 50 mg/kg, ip administered 40 mins before CFA challenge measured after 2 hrs. It counts as functional, organism-based. Further details: dose 50 mg/kg. An outline of the steps:
as §4

Series [17] has as its system Mus musculus. Kind of series: Antinociceptive activity against Freund's complete adjuvant-induced paw inflammation in mouse assessed as reduction in paw edema at 50 mg/kg, ip administered 40 mins before CFA challenge measured after 6 hrs. The format is functional, organism-based. Further details: dose 50 mg/kg. An outline of the steps:
as §4

Series [18] deals with Mus musculus. Kind of series: Effect on baseline nociceptive threshold in Freund's complete adjuvant-induced mouse at 50 to 100 mg/kg, ip administered 40 mins before CFA challenge measured 2 to 6 hrs. The format is functional, organism-based.

Calls of active or inactive are those of the source.

For the compound `COc1c(O)cc2c(c1O)[C@@H]1O[C@H](CO)[C@@H](O)[C@H](O)[C@H]1OC2=O` [BERGENIN], the Activity entry in the series on Mus musculus [1], in the series on Mus musculus [2], in the series with Mus musculus [5], with Mus musculus [8], in the series on Mus musculus [12] and in the series on Mus musculus [13] was “Non-toxic” each time. In addition, the Activity entry with Mus musculus [14] is “Dose-dependent effect”. Moreover, the result in the series on Mus musculus [3], in the series with Mus musculus [4], in the series with Mus musculus [6], in the series on Mus musculus [9], in the series with Mus musculus [15] and with Mus musculus [16] was Active. Besides, the inhibition entry in the series on Mus musculus [7] and in the series on Mus musculus [11] was “Active” each time. Besides, the inhibition entry with Mus musculus [10] was “inactive”. Moreover, the result with Mus musculus [17] and in the series with Mus musculus [18] was inactive.

The values are drawn from ChEMBL document CHEMBL1833877, “Antinociceptive properties of bergenin” (J Nat Prod, 2011).
